TRPC4 PAM – allosterically enhances the mouse TRPC4 cation channel | Q9QUQ5 | HEK293 TRPC4beta/mu-opioid, DAMGO EC20, Fluo-4 Ca2+ flux; hits give high values | AID 2227 | 0.42% of 310,000 active | B-score at 10 µM;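 active = B-score of calcium response area above 5 SD of library B-scores, with initial fluorescence ratio within 5 SD of library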
Target sequence (Q9QUQ5 whole entry, looked up): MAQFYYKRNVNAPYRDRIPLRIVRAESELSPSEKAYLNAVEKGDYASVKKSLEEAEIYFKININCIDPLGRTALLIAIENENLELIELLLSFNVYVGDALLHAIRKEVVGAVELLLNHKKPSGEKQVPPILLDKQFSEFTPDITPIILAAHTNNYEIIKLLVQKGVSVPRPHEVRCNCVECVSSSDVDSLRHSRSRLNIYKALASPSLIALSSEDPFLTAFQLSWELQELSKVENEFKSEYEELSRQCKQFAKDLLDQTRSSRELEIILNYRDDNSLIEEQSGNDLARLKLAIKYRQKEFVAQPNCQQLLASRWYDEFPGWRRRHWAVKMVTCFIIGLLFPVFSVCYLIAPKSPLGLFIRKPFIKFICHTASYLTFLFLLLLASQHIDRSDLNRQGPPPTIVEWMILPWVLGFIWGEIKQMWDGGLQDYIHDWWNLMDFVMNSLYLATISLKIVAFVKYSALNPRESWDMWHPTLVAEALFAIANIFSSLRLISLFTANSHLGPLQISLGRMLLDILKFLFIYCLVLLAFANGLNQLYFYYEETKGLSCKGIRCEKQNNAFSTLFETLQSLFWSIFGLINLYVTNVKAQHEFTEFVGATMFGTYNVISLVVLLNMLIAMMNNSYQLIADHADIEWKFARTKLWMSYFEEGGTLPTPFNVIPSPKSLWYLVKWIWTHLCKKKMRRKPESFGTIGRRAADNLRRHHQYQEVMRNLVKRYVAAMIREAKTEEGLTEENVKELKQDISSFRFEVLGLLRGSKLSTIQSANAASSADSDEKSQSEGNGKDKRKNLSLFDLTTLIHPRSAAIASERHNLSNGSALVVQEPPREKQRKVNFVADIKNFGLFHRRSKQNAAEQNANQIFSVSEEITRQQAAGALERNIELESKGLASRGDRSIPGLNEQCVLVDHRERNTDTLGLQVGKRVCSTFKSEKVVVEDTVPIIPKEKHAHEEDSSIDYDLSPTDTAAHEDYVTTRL
Kir21 block – Kir2.1 (mouse) channel inhibition; P35561; HEK293-Kir2.1, FluxOR thallium flux fluorescence; hits give low values; B-score at 10 µM; 0.85% of 310,000 active;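 active = fluorescence ratio B-score at or below minus 3 SD of library scores, with starting-brightness B-score within 2 SD, cut at about -4.2 in these data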;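 also: channel flux triggered by added potassium and thallium sulfate stimulus; B-score of peak minus minimum fluorescence over baseline after thallium stimulus; more negative B-score means stronger Kir2.1 block with less thallium influx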
TRPC6 act – activators of mouse TRPC6 channel; Q61143; HEK293-TRPC6 membrane potential dye fluorescence; hits give high values; B-score at 10 µM; 0.13% of 310,000 active;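 active = B-score of the integrated fluorescence ratio above library mean plus 3 SD, and starting fluorescence ratio within library mean plus 5 SD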;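 also: higher score means more depolarization so channel activation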
TRPC4 block – blocks the mouse TRPC4 cation channel. HEK293 TRPC4beta/mu-opioid, DAMGO-evoked Fluo4 calcium flux; hits give low values. B-score at 10 µM. 0.39% of 300,000 active. AID 2247;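 active = B-score over 3 SD under the library average, no early fluorescence shift, positive overall ratio signal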
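Assay system: Stable TRPC4beta/mu-opioid receptor HEK293 cells | Reagent: DAMGO in two steps, submaximal then maximal | Compound dosing: Single concentration per test compound | Signal: Fluo4 Ca2+ flux fluorescence | Evaluation: Per-well B score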
TRPC6 inhibitor – mouse TRPC6 channel inhibition. Q61143. 1.1% of 310,000 active. HEK293-TRPC6, membrane potential dye, ACh-evoked depolarization; hits give low values. B-score at 10 µM;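 active = B-score under library mean minus 3 SD, initial fluorescence not abnormally high, positive integrated signal ratio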;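 also: B-score derived from integrated fluorescence ratio over the kinetic read; more negative B-score means stronger inhibition of depolarization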
TRPC4 act – opens the mouse TRPC4 cation channel; Q9QUQ5; HEK293 TRPC4beta/mu-opioid, Fluo4 calcium fluorescence; hits give high values; B-score at 10 µM; 0.49% of 310,000 active; AID 2237;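 active = B-score above 5 SD of library B-scores, and initial fluorescence ratio not above library mean plus 5 SD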;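 also: positive B-score marks a calcium rise read as TRPC4 activation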
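Assay system: HEK293 stable line with TRPC4beta plus mu-opioid receptor; schedule: 45 min room-temperature Fluo4 loading, 110 s read; technique: kinetic Fluo4 calcium fluorescence; evaluation: integrated baseline-normalised fluorescence ratio, converted to per-well B score; controls: buffer (low) and maximal DAMGO (high)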
TRPC4 sel inh 2 – second check of whether TRPC6 inhibitors also affect mouse TRPC4; inhibition, % at 10 µM; shares compounds with TRPC6 inhibitor; 42% of 920 active; HEK293 TRPC4/MOR, membrane potential dye fluorescence; channel activated by saturating DAMGO dose;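 active = compounds whose fluorescence signal differed from control wells by over 3 SD, either direction, in both duplicate plates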
TRPC4 spec – tests whether TRPC6 inhibitors also affect mouse TRPC4. HEK293 TRPC4/mu-opioid, membrane potential fluorescence. 61% of 920 active. AID 2777. activity change, negative = inhibition, % at 10 µM. shares compounds with TRPC6 inhibitor;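 active = rise or fall in signal beyond 3 SD of buffer-only wells in both replicate plates, either sign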;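 also: integrated kinetic ratio of fluorescence range over baseline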
HEK293 MPD ctr 2-1 – second check of TRPC6 inhibitor effects in parental HEK293 cells. shares compounds with TRPC6 inhibitor. parental HEK293 membrane potential dye fluorescence; maximal acetylcholine challenge after compound addition. signal change vs control, % at 10 µM. 31% of 920 active. AID 2779;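 active = membrane potential signal moving either way by over 3 SD of the maximum-effect control, in both duplicate plates, meaning non-specific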
HEK293 MPD ctr-1 – parental HEK293 nonspecific activity of TRPC6 inhibitors; shares compounds with TRPC6 inhibitor; membrane potential signal change, % at 10 µM; parental HEK293 membrane potential dye fluorescence; AID 2780; 60% of 920 active;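 active = membrane potential signal shifting up or down by more than 3 SD of buffer-only wells, on both duplicate plates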
HEK293 MPD ctr-2 – counter-screen for TRPC6 modulators: effect in parental HEK293 cells; shares compounds with TRPC6 inhibitor; membrane potential dye fluorescence; membrane potential signal change, % at 10 µM; 51% of 2,400 active;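 active = membrane potential signal moves up or down beyond 5 SD from buffer-only wells, on both duplicate plates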
HEK293 MPD ctr 2-2 – second counter-screen for TRPC6 modulators: effect in parental HEK293 cells. shares compounds with TRPC6 inhibitor. membrane potential dye fluorescence; after compound, maximal acetylcholine stimulation. inhibition, % at 10 µM. 14% of 2,400 active. AID 488926;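 active = membrane potential signal drops by more than 5 SD from the mean control signal, in both duplicate plates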
TRPC4/MOR mod – mouse TRPC4 off-target activity of TRPC6 modulators; shares compounds with TRPC6 inhibitor; HEK293 TRPC4/mu-opioid, membrane potential fluorescence; percent change from control (negative = decrease, positive = increase), % at 10 µM; 69% of 2,400 active; AID 488927;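 active = membrane potential signal moved up or down beyond 5 SD of buffer control wells, in both duplicate plates, actives on both sides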
TRPC4 ctr inh 2 – second selectivity test of TRPC6 modulators against mouse TRPC4; HEK293 TRPC4/mu-opioid, membrane potential dye fluorescence; stimulated with maximal-effect DAMGO; inhibition, % at 10 µM; shares compounds with TRPC6 inhibitor; 55% of 2,400 active;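 active = drop in membrane potential signal beyond 5 SD of the control wells in both duplicate plates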;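 also: TRPC4 counter screen for TRPC6 hits run under conditions tuned for TRPC6 not TRPC4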
TRPC6 inh conf – confirmation of mouse TRPC6 inhibitors. HEK293-TRPC6, membrane potential dye, ACh-evoked depolarization. inhibition, % at 10 µM. shares compounds with TRPC6 inhibitor. 43% of 3,300 active;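 active = fluorescence ratio falls more than 5 SD below the full-stimulation control mean, in both duplicate runs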;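 also: integrated fluorescence ratio of peak minus minimum over baseline after agonist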
TRPC6 act conf – confirmation of mouse TRPC6 activators. shares compounds with TRPC6 inhibitor. HEK293-TRPC6 membrane potential dye fluorescence, FDSS. activation, % at 10 µM. 11% of 2,800 active. AID 488961;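 active = ratio signal rise beyond 5 SD above unstimulated control wells' mean, seen in both duplicate runs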
Hits are given with their value; – = inactive; · = not tested or not shown; + = active, no number. Compounds with a hit are over-represented: about 2.9% of the library has one in this group of screens.

SMILES	TRPC4 PAM	Kir21 block	TRPC6 act	TRPC4 block	TRPC6 inhibitor	TRPC4 act	HEK293 MPD ctr-2	HEK293 MPD ctr 2-2	TRPC4/MOR mod	TRPC4 ctr inh 2	TRPC6 inh conf	TRPC6 act conf	others
CC(=NCCCn1ccnc1)c1c(O)n(C2CCCCC2)c(=O)[nH]c1=O	–	–	–	–	–	–	·	·	·	·	·	·
CCN(CC)c1ccc(/C=C/[N+](=O)[O-])cc1	–	–	56	–	–	105	+	+	386%	32%	·	434%
C[C@@H]1C[C@H]2OC(=O)C3(CO3)[C@H]2[C@H](O)[C@]2(C)C(=O)C3OC3[C@@H]12 (stereo partly specified)	–	–	–	–	–	–	·	·	·	·	·	·
CN(C)CC#CCC(O)(c1ccccc1)C1CCCC1 (stereo unspecified)	–	–	–	–	–	–	·	·	·	·	·	·
COc1ccccc1CCNCc1cccc(C(F)(F)F)c1	–	–	–	–	–	–	·	·	·	·	·	·
O=[N+]([O-])c1ccc2nc(N3CCNCC3)ccc2c1	–	–	–	–	-5	–	-218%	–	-38%	42%	–	–
O=C(NC(=S)N1C[C@H]2C[C@H](C1)c1cccc(=O)n1C2)c1ccc(Cl)cc1Cl	–	–	–	–	–	–	·	·	·	·	·	·
CCOP(=O)(Cc1cc(C(=O)CC)c(C)o1)OCC	–	–	–	–	–	–	·	·	·	·	·	·
CCCCc1ccc2[nH]cc(CCN)c2c1	–	–	–	–	-5.2	–	–	–	–	47%	50%	–
CC(=O)c1c(O)n(-c2cccc(Cl)c2)c(=O)[nH]c1=O (tested in a mixture with another compound)	–	–	–	–	–	–	·	·	·	·	·	·
CC(C)[N+](C)(CCC(C(N)=O)(c1ccccc1)c1ccccc1)C(C)C	–	–	–	–	-6.6	–	–	101%	–	–	88%	–
CCCCc1nc(N2CCNCC2)c(C#N)c2c1CSC(C)(C)C2	–	–	–	–	-7.8	–	·	·	·	·	–	–	TRPC4 sel inh 2=44%;TRPC4 spec=–;HEK293 MPD ctr 2-1=–;HEK293 MPD ctr-1=0.9%
COc1ccc(-c2cc(=Nc3ccccc3)c3cc(C)ccc3o2)cc1	–	–	–	–	-7.7	–	·	·	·	·	–	–	TRPC4 sel inh 2=–;TRPC4 spec=-18%;HEK293 MPD ctr 2-1=–;HEK293 MPD ctr-1=-198%
CCC(C)N1CCN(C(=O)Cc2ccccc2)CC1 (stereo unspecified)	–	–	–	–	-7.1	–	·	·	·	·	–	–	TRPC4 sel inh 2=–;TRPC4 spec=–;HEK293 MPD ctr 2-1=–;HEK293 MPD ctr-1=–
CCC1=Nc2cc(C(=O)N3CCC4(CC3)OCCO4)ccc2Sc2ccc(Br)cc21	–	–	–	–	–	–	·	·	·	·	·	·
